Test results published in paper PMC4136688 (Journal of Medicinal Chemistry, 2014).

Tests used:
[1] = test system: Human glioma T98G cells; test: Time-dependent cellular uptake; assay type: cell-based; conditions: 10 μM, over 24 h
How it was run: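 T98G glioma cells (EMEM, 10% FBS) seeded 10 000/well, grown 36 h, then exposed to 10 μM test compound for 0, 1, 2, 4, 8, 24 h. After PBS wash, cells lysed in 0.25% Triton X-100/PBS; porphyrin fluorescence read at 415/650 nm. Cell number by CyQuant; uptake expressed as nM compound per cell.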

[2] = In vitro BBB model permeability; assay type: in vitro ADME, human
How it was run: (§1)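 hCMEC/D3 brain endothelial cells grown 48 h on 0.4 μm PET transwell inserts in EBM-2 with 5% FBS, hydrocortisone, ascorbic acid, lipid concentrate, HEPES, bFGF. Test compound or lucifer yellow reference (1 mg/mL in HBSS, pH 6.7–7.8) added apically; basolateral HBSS. 37 °C, 5% CO2; lower chamber sampled at 0, 30, 60 min (five replicates). Fluorescence 415/650 nm (LY 420/540); P by clearance principle.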

[3] = test system: Human glioma T98G cells; test: Dark cytotoxicity; assay type: cell-based; conditions: read-out: dark toxicity IC50, CellTiter Blue assay, concentrations up to 400 μM, overnight
[4] = test system: hCMEC/D3 cells; test: In vitro BBB model permeability; assay type: in vitro ADME, human; conditions: hCMEC/D3 monolayer, 1 mg/mL in HBSS, up to 60 min
How it was run: as §1

Permeability coefficient P × 10^–6 [4] | Compound | time-dependent uptake (in words) [1] | Papp A→B [2] | IC50 [3]
– | N=C(N)NCCC[C@@H](NC(=O)[C@H](Cc1ccc(O)cc1)NC(=O)CCOCCOCCOCCNc1c(F)c(F)c(-c2c3nc(c(-c4c(F)c(F)c(SCC56BBBBC(BBB5)BBB6)c(F)c4F)c4ccc([nH]4)c(-c4c(F)c(F)c(SCC56BBBBC(BBB5)BBB6)c(F)c4F)c4nc(c(-c5c(F)c(F)c(SCC67BBBBC(BBB6)BBB7)c(F)c5F)c5ccc2[nH]5)C=C4)C=C3)c(F)c1F)C(=O)N[C@@H](Cc1ccccc1)C(=O)NCCC(N)=O [Compound 8] | had the least | 1.71 ± 0.06 ×10⁻⁶ cm/s | –
1.36 ± 0.04 × 10^–6 cm/s | 5,10,15,20-Tetra(p-carboranylmethylthiotetrafluorophenyl)porphyrin [Compound 1] | accumulated the fastest | – | > 400 µM
21.7 ± 0.30 × 10^–6 cm/s | lucifer yellow [LY, reference compound] | – | – | –
